Screens as filed in PubChem.
A selection: hits, their analogues and other compounds. The true share with any hit is near 1.4%.
Tn6 DDE FP: disrupts Tn6 cyclic peptide binding to fibrin D-Dimer-E complex; Fibrin DD(E) TRITC-Tn6 fluorescence polarization displacement; inhibition, % at 8.3 µM; actives 0.21% (n = 370,000);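 active = inhibition above a per-campaign cutoff: mean of compounds within control limits plus 3 SD, cut at about 15% in these data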
DNA FID counter: fluorescent intercalator displacement, NS3 helicase counter-screen. AID 1845. inhibition, % at 7.9 µM. actives 0.17% (n = 290,000). DNA fluorescent intercalator displacement, fluorescence; in the data active = inhibition above about 37%;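 note: higher means more ethidium bromide displaced from hairpin DNA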
DDE Tn7 FP inh: inhibitors of Tn7 peptide binding to human fibrin DD(E); P02675; FP displacement of FITC-Tn7 peptide from fibrin DD(E); 0% = median of compound wells per plate; inhibition, % at 8.3 µM; actives 0.13% (n = 370,000); AID 720508;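 active = inhibition above the mean of compounds falling within the control limits plus 3 SD of them, cut at about 14% in these data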
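system = human fibrin DD(E) protein | quantity = DD(E) 2 µM final | medium = Tris/NaCl/CaCl2 buffer, pH 7.8 | also added = labelled Tn7 tracer, 0.1 µM | compound dosing = single point at 8.3 µM | timing = compound with protein 10 min, then 3 h after probe, room temperature | signal = FP measurement | benchmarks = Aha-Tn7 high control | repeats = one replicate per compound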
PLC-gamma1 inh: inhibitors of human phospholipase C gamma1; purified PLC-gamma1, fluorogenic substrate, fluorescence; inhibition, % at 12.2 µM; actives 0.84% (n = 370,000); AID 720700; in the data active = inhibition above about 9.5%
Target sequence (P19174 whole entry, looked up): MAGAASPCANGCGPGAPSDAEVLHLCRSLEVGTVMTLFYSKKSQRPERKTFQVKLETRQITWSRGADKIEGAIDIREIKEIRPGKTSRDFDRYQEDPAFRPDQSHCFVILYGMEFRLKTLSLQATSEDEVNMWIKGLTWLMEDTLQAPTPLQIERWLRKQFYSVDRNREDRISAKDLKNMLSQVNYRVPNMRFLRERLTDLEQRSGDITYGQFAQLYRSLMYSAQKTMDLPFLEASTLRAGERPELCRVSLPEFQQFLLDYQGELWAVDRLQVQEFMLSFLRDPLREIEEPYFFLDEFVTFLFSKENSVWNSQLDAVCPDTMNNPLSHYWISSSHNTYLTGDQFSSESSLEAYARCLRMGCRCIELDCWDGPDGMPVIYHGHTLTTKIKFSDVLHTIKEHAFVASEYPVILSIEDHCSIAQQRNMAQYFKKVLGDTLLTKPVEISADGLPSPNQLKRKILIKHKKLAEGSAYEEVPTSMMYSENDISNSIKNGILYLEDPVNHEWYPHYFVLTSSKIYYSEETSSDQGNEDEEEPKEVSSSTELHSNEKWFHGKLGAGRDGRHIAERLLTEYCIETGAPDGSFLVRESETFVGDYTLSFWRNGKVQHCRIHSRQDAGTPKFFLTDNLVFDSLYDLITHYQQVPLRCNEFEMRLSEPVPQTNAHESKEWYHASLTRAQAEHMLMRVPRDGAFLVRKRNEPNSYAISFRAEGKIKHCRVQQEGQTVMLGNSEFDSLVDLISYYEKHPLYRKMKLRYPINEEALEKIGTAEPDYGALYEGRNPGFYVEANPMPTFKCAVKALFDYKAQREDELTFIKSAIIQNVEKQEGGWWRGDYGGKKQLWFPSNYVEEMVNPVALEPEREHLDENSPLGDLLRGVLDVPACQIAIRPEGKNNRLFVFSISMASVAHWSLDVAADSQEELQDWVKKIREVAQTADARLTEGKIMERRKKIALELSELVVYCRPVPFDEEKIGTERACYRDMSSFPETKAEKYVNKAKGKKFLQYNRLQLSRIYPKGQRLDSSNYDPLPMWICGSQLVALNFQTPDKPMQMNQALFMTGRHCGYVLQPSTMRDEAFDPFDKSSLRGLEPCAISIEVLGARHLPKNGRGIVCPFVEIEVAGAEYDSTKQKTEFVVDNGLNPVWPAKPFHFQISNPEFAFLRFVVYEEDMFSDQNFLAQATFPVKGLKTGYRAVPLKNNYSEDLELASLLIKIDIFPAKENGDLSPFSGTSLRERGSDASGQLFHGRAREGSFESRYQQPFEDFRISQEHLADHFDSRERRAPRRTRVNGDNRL
PLCb3 inh: inhibitors of human phospholipase C beta3; inhibition, % at 12.2 µM; Purified PLC-beta3, fluorogenic substrate, fluorescence; actives 0.18% (n = 370,000); Q01970; in the data active = inhibition above about 11%
Tn7 DDE conf: confirmation of inhibitors of Tn7 binding to human fibrin DD(E). shares compounds with DDE Tn7 FP inh. FP displacement of TRITC-Tn7 peptide from DD(E); 0% set at plate's compound-well median. inhibition, % at 8.3 µM. actives 5% (n = 460). AID 720628;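 active = inhibition above the campaign cutoff, the mean of compounds within control limits plus 3 SD, cut at about 14% in these data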;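 note: displacers lower polarization since freed probe rises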
Tn7 DDE ctr: DD(E)-Tn7 binding inhibition, counter-screen; actives 3% (n = 460); shares compounds with DDE Tn7 FP inh; fibrin DD(E), TRITC-Tn7 probe displacement, fluorescence polarization; inhibition, % at 8.3 µM; AID 720633;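 active = inhibition above the cutoff, the mean of compounds lying between the control bounds plus 3 SD of those compounds, cut at about 17% in these data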
Of the large screens only hits and unclear results are named; the others gave an inactive call (follow-up assays come after a bar, where shown).

O=C(c1ccc(F)cc1F)C1CCN(c2ccc([N+](=O)[O-])cn2)CC1	none
Cc1cc(C)cc(NC(=O)N2CCN(Cc3ccc4c(c3)OCO4)CC2)c1	DDE Tn7 FP inh 14 | Tn7 DDE conf inactive | Tn7 DDE ctr inactive
Cn1cc(C(=O)c2ccc(Cl)cc2Cl)cc1C(=O)N/N=C(\N)COc1ccc(Cl)cc1	none
OCCN(Cc1ccccc1)Cc1ccc(Cl)cc1Cl	none
O=c1[nH]cc(F)c(=O)[nH]1	none
COC(=O)c1cc2occc2n1CC(=O)Nc1ccc(C)cc1C	DDE Tn7 FP inh 14 | Tn7 DDE conf inactive | Tn7 DDE ctr inactive
O=C(c1ccccc1)c1ccc2c(c1)OCCOCCOCCOCCO2	DDE Tn7 FP inh 14 | Tn7 DDE conf inactive | Tn7 DDE ctr inactive
Cc1cc(C(=O)CSc2nnc(-c3cccc(F)c3)n2N)c(C)n1Cc1ccc2c(c1)OCO2	none
COc1ccc2nc(NC(=O)c3ccc(-n4nc(C)cc4C)cc3)sc2c1	none
c1coc(-c2nnc(SCc3cn4ccccc4n3)o2)c1	DDE Tn7 FP inh 14 | Tn7 DDE conf inactive | Tn7 DDE ctr inactive
CC(OC(=O)c1ccco1)C(=O)Nc1ccc(Cl)cn1 (configuration not stated)	DDE Tn7 FP inh 15 | Tn7 DDE conf inactive | Tn7 DDE ctr inactive
CC(=O)Nc1ccc(NC(=O)CCCCCN2C(=O)c3ccccc3C2=O)cc1	DDE Tn7 FP inh 14 | Tn7 DDE conf inactive | Tn7 DDE ctr inactive
O=C1CCC/C(=N/NC(=O)c2sc3ccccc3c2Cl)C1	DDE Tn7 FP inh 44 | Tn7 DDE conf inactive | Tn7 DDE ctr inactive
Cc1cc(C)nc(NS(=O)(=O)c2ccc(N/C=C\C(=O)c3ccc(Cl)cc3)cc2)n1	DDE Tn7 FP inh 14 | Tn7 DDE conf inactive | Tn7 DDE ctr inactive
COc1ccc(CC(NC(C)=O)C(=O)NC2CCN(c3c(Cc4ccccc4)c(C)nc4ncnn34)CC2)c(OC)c1 (configuration not stated)	DDE Tn7 FP inh 14 | Tn7 DDE conf inactive | Tn7 DDE ctr inactive
COc1cc(O)c(C(CCN2CCOCC2)c2ccc(N(C)C)cc2)c(OC)c1 (configuration not stated)	DDE Tn7 FP inh 14 (no result: DNA FID counter) | Tn7 DDE conf inactive | Tn7 DDE ctr inactive
Cc1nc2ccc(C(=O)OCC(=O)N(C)c3ccccc3)cc2nc1C	none (no result: DNA FID counter)
O=C1Nc2ccccc2CCc2ccccc21	none (no result: DNA FID counter)
COC(=O)c1ccc(Cn2c(C)c(C(=O)NCc3ccc(C#N)cc3)sc2=O)o1	DDE Tn7 FP inh 14 (no result: DNA FID counter) | Tn7 DDE conf inactive | Tn7 DDE ctr inactive
O=C1CN(C(=O)c2ccc3nc(Cc4cccc(Cl)c4)oc3c2)CCN1	DDE Tn7 FP inh 14 | Tn7 DDE conf inactive | Tn7 DDE ctr inactive
COC(=O)C(CC(C)C)NC(=O)CNC(=O)c1ccccc1C (configuration not stated)	none
O=C(CN1C(=O)NC2(CCCCCC2)C1=O)Nc1cccc(F)c1	none (no result: DNA FID counter)
O=c1[nH]c(-[n+]2ccc3ccccc3c2)c(/C=N/N=C(\[O-])c2ccccc2)s1	DDE Tn7 FP inh 17 | Tn7 DDE conf inactive | Tn7 DDE ctr inactive
O=C(c1cccs1)N1CCC(Cc2ccccc2)CC1	DDE Tn7 FP inh 14 | Tn7 DDE conf inactive | Tn7 DDE ctr inactive
O=C(Cc1ccccc1)NNC1=NS(=O)(=O)c2ccccc21	DDE Tn7 FP inh 14 | Tn7 DDE conf inactive | Tn7 DDE ctr inactive
CCC(C)[C@H](NC(=O)N1CCC(C)CC1)C(=O)O (some centres not stated)	DDE Tn7 FP inh 14 | Tn7 DDE conf inactive | Tn7 DDE ctr inactive
COc1cc(CNn2cnnc2)ccc1OCC(=O)NC(C)(C)C	none
CCN(CC)C(=S)SCC(=O)Nc1ncc2c(n1)CCCC2=O	none
O=[N+]([O-])c1cc(Br)c(Nc2ccccc2)c([N+](=O)[O-])c1	none
CC1=CC(=O)C(C(C)C)=C/C1=N/OC(=O)c1cccc([N+](=O)[O-])c1	none
Cc1ccc2c(c1)[C@H]1[C@H](CO2)[C@H](c2ccccc2)[C@]2(C)C(=O)N(Cc3ccc(F)cc3)CC(=O)N12	DDE Tn7 FP inh 27 (no result: DNA FID counter) | Tn7 DDE conf 14 | Tn7 DDE ctr inactive
COc1ccc(/C=C/C(=O)OCC(=O)NC(C)CCc2ccccc2)cc1OC (configuration not stated)	DDE Tn7 FP inh 14 (no result: DNA FID counter) | Tn7 DDE conf inactive | Tn7 DDE ctr inactive
Cc1cc2nc3c(=O)[nH]c(=S)[nH]c3nc2cc1NC(=O)C(F)(F)F	DDE Tn7 FP inh 16 | Tn7 DDE conf inactive | Tn7 DDE ctr inactive
COc1ccccc1N(C)S(=O)(=O)c1ccc(C(=O)OCC(=O)NCC(F)(F)F)cc1	DDE Tn7 FP inh 14 | Tn7 DDE conf inactive | Tn7 DDE ctr inactive
COc1ccc(CN2CCN(Cc3ccco3)CC2)c(OC)c1	DDE Tn7 FP inh 14 | Tn7 DDE conf inactive | Tn7 DDE ctr inactive
CCCCN(C)C(=O)c1cc2cc3ccc(OC)cc3nc2s1	DDE Tn7 FP inh 15 | Tn7 DDE conf inactive | Tn7 DDE ctr inactive
Cn1cc(S(=O)(=O)NC2CCCCCC2)c(=O)n(C)c1=O	none
COCCn1c(CN2CCN(c3ccc(OC)cc3)CC2)nc2c1c(=O)n(C)c(=O)n2C	none
Cc1ccc(S(=O)(=O)/N=C(/NC(=S)Nc2ccccc2)c2ccccc2)cc1	none
O=C1C=C(NNC(=O)c2cccnc2)CC(c2ccco2)C1 (configuration not stated)	DDE Tn7 FP inh 16 | Tn7 DDE conf inactive | Tn7 DDE ctr inactive
CCOc1ccccc1N1CCN(C(=S)NCc2ccco2)CC1	none
Cc1c(C(=O)NNC(=O)c2csc(N3CCOCC3)n2)oc2ccccc12	none (no result: DNA FID counter)
Cc1nc2ccccc2c(=O)n1NC(=O)c1ccc([N+](=O)[O-])cc1	none
COc1ccc(NC(=O)COC(=O)CC2Sc3ccccc3NC2=O)cc1 (configuration not stated)	DDE Tn7 FP inh 15 (no result: DNA FID counter) | Tn7 DDE conf inactive | Tn7 DDE ctr inactive
CC(=O)Oc1ccc2c(c1)C(=O)c1ccccc1CO2	DDE Tn7 FP inh 14 | Tn7 DDE conf inactive | Tn7 DDE ctr inactive
C/C(=N\NC(=O)CCn1nnc2ccccc21)c1cccs1	none
CCCCn1c(SCC(=O)c2ccc(O)c(O)c2)nc2ccsc2c1=O	none (no result: Tn6 DDE FP, DDE Tn7 FP inh, PLC-gamma1 inh, PLCb3 inh)
COc1ccc(C(CCNCc2ccc(OC(C)C)cc2)c2ccccc2OC)cc1 (configuration not stated)	none
COc1cccc(CC(NC(C)=O)C(=O)NC2CCN(c3c(Cc4ccccc4)c(C)nc4ncnn34)CC2)c1OC (configuration not stated)	none
